Bioassay records: PubChem, several laboratories
This is a sample that favours compounds with a hit; in the whole collection about 2% have one here.
SENP1 inh: inhibitors of human SENP1 SUMO protease catalytic domain; Q9P0U3; recombinant SENP1 catalytic domain, CyPet-SUMO1-YPet FRET cleavage; inhibition, % at 10 µM; hit rate 0.21% among 360,000;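 active means inhibition at least 30% at 10 µM, raw YFP signal under a set limit, fluorescence ratio 0.5 to 1.5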;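 further: 0% = enzyme with DMSO and 100% = no enzyme wells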
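Compound: 10 µM single point, 0.5% DMSO; Test system: hSENP1 catalytic domain, recombinant; Timing: 50 min reaction at room temperature; Technique: FRET, CFP and YFP emission; Control set: no-enzyme wells low, DMSO-plus-enzyme wells high control.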
ATG4B inh: inhibitors of human ATG4B cysteine protease; hit rate 0.51% among 340,000; ATG4B cleavage of LC3-PLA2, NBD-HPC fluorescence, 1 h; inhibition, % at 8.33 µM; AID 504462; in the data active means inhibition above about 40%
TPT1 inh: blocks Candida albicans tRNA 2'-phosphotransferase | recombinant caTPT1, FP RNA substrate dephosphorylation | inhibition, % at 5 µM | hit rate 0.81% among 300,000 | AID 1962;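 active means inhibition above the mean of all tested compounds plus 3 SD, set per screening campaign, cut at about 24% in these data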;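 further: plate controls were DMSO alone for no effect and ferristatin control at 100 nM for full effect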
Rpn11 block: inhibitors of human proteasome Rpn11; inhibition, % at 20 µM; hit rate 0.59% among 360,000; O00487; human 26S proteasome, Ub4-pepOG fluorescence polarization; 20S core pre-blocked with epoxomicin;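 active means inhibition at 20 µM, scaled to each plate's controls, above about 33%, limit read from the data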
HNF4A DNA FP: change in binding of human HNF4 alpha to DNA | HNF4a-FITC DNA binding, fluorescence polarization, 1 h | activity change, % at 10 µM | hit rate 0.3% among 360,000; in the data active means activity change above about 30%, passing the limit was not always enough
CSN deneddyl inh: blocks human CSN-mediated cullin deneddylation; Q92905; Purified CSN, SCF-Nedd8-OG deneddylation, fluorescence polarization; inhibition, % at 12.5 µM; hit rate 0.38% among 360,000; AID 651999;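 active means pattern-corrected inhibition above about 35%, with an unprinted fluorescence ratio check between 0.5 and 1.5, limit read from the data, passing the limit was not always enough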;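 further: 0% = enzyme with substrate and 100% = substrate without enzyme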
Target sequence (Q92905 whole entry, looked up, one chain of several): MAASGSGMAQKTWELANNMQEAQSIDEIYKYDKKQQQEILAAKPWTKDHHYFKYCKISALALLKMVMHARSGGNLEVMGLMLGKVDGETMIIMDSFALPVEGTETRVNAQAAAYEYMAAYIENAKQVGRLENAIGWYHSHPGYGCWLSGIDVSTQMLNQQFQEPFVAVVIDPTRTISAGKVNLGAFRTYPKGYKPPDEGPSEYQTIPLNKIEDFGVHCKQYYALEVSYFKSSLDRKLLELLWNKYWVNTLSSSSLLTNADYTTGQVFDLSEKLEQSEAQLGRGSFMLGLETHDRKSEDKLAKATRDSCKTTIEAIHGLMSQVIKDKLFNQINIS
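Assay system: Purified human Csn5 enzyme expressed in HEK293T cells | Amount: Enzyme 0.24 nM | Measured by: Fluorescence polarization readout | Medium: Tris/NaCl/DTT buffer, pH 7.5 | Compound dosing: One concentration, 12.5 µM, 0.25% DMSO | Times: 90 min incubation of compound, enzyme and substrate at room temperature | Control set: no-enzyme wells high, enzyme-with-substrate wells low | Read-out: % inhibition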
ATG4B conf: ATG4B (human) inhibition, single-dose confirmed | hit rate 92% among 320 | inhibition, % at 8.33 µM | ATG4B protease fluorescent substrate cleavage assay | shares compounds with ATG4B inh; in the data active means inhibition above about 39%
PLA2 ctr: inhibits human PLA2, flagging false ATG4B inhibitors; shares compounds with ATG4B inh; purified PLA2, NBD-C6-HPC fluorescence, 45 min; inhibition, % at 8.33 µM; hit rate 66% among 1,600; AID 588402; in the data active means inhibition above about 50%
Target sequence (P04054 whole entry, looked up): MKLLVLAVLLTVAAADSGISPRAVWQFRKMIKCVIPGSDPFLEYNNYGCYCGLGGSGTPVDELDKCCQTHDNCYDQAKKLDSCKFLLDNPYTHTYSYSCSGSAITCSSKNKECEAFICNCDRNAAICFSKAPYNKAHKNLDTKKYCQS
* hit, by the source's call; . = no result shown.

SMILES	SENP1 inh	ATG4B inh	TPT1 inh	Rpn11 block	HNF4A DNA FP	CSN deneddyl inh	PLA2 ctr	others
C/C=C/c1ccc(OCCOc2cc(C=O)ccc2OC)c(OC)c1	-1	47*	2	2	-4	-6	48
Cc1ccc(/C=C2/SC(=O)N(CC(=O)N3CCOCC3)C2=O)s1	29	1	10	.	26	13	.
N#Cc1c(N2CCCC2)nc(N)c2c(N)nc(N3CCCC3)cc12	-28	74*	0	-2	36	55*	40	ATG4B conf=26
CCCNC(=O)C[C@H]1C[C@H]2c3cc(NC(=O)Nc4ccc(F)cc4)ccc3O[C@H]2[C@@H](CO)O1	-1	.	.	-13	-4	1	.
CCOc1cc2c3c(c1)C1(Nc4ccccc4S1)C(=O)N3C(C)(C)CC2C (stereo not given)	-4	43*	1	8	2	-2	28
CCSc1nnc(-c2ccncc2)o1	4	6	1	1	0	-1	.
Fc1cccc(Cl)c1CSc1nnc(COc2cccc3cccnc23)o1	-1	64*	2	-3	-2	-4	67*
COc1ccc(CNC(=O)c2cn(Cc3ccc(OC(C)=O)cc3)c(=O)s2)cc1	2	.	.	6	1	-3	.
COc1ccc(OC)c(NC(=O)C2(C)CCN2C(C)C)c1 (stereo not given)	1	.	.	6	1	3	.
C[C@H](CO)N1C[C@H](C)[C@@H](CN(C)C(=O)c2cccnc2)Oc2ncc(Br)cc2C1=O	-3	.	.	-2	-1	-3	.
CCOC(=O)C1CCN(C(=O)CCn2c(=O)oc3ccccc32)CC1	1	.	.	0	2	-1	.
COc1ccc(NS(=O)(=O)c2cccc(NC(=O)NC3CCCCC3)c2)cc1	-2	54*	-3	0	-2	4	65*
CCOC(=O)c1c(C)[nH]c(C)c1C(=O)CSc1nc2ccccc2c(=O)n1-c1ccc(CC)cc1	-1	52*	2	-3	-3	-7	66*
CCNc1nc(CSc2ccccc2)nc2sc(C)c(C)c12	-3	45*	0	-1	-2	-2	47	ATG4B conf=61*
CC(C)OC(=O)[C@H]1[C@H](c2ccc(Cl)cc2)[C@@](C#N)(C(N)=O)[C@@H]2C=CC(C(N)=O)=CN21	-10	64*	.	-1	-1	-4	74*
Cc1c(Cl)cccc1NC(=S)NCCc1ccc(C(F)(F)F)cc1	-1	89*	-1	6	-1	2	94*
CNC(=O)c1c(NC(=O)c2ccc(S(=O)(=O)N3CCCCC3C)cc2)sc2c1CCN(C)C2 (stereo not given)	-30	-7	8	.	4	2	.
O=C(COC(=O)c1ccccc1Nc1ccccc1)NCc1ccccc1Cl	-5	49*	0	-6	1	-4	14
Cc1ccc(-n2c(SCC(=O)NNC(=S)Nc3ccccc3)nc3ccccc3c2=O)cc1	1	78*	1	12	2	-10	82*
NC(=O)c1sc2nc(-c3cccs3)ccc2c1N	-22	-4	19	26	16	5	.
C=CCn1c(SCC(=O)Nc2cc(Cl)ccc2C(=O)O)nc2sc(C)c(C)c2c1=O	1	61*	.	-1	-2	-3	53*
CSc1ccccc1C(=O)OCC(=O)Nc1ccc(N2CCOCC2)cc1	3	-4	.	5	-4	-9	.
COc1ccc(C2=Nc3ccccc3C2(O)CCN2C(=O)c3ccccc3C2=O)cc1 (stereo not given)	-16	-7	.	-2	4	0	.
Cc1ccc(N2NC(=O)/C(=C/c3ccc(-c4ccc(Cl)c(C(=O)O)c4)o3)C2=O)cc1	-109	10	2	3	-5	15	.
CCCn1c(=S)[nH]c2cc(C(=O)N3CCN(c4ccc(F)cc4)CC3)ccc2c1=O	3	.	.	3	4	1	.
SMILES	SENP1 inh	ATG4B inh	TPT1 inh	Rpn11 block	HNF4A DNA FP	CSN deneddyl inh	PLA2 ctr	others
Cc1ccc(NC(=S)NCc2ccc(Cl)cc2)c(OC(F)F)c1	2	47*	1	3	1	6	55*
C/C(CCc1oc2ccccc2c1-c1ccc(C)o1)=N/O	0	61*	0	-2	2	-1	64*
COc1ccc(Cc2c(-c3ccc(C)cc3)nc3c4ccccc4ccn23)c(C)c1	-3	.	.	15	12	1	.
Cc1ccc(S(=O)(=O)CC(=O)c2ccc3c(c2)OCCO3)cc1	1	3	-3	-2	-1	5	.
O=C(Nc1nnc([C@@H]2C[C@H](O)[C@@H](CO)O2)s1)Nc1cccc2c1CCCC2	-2	.	.	-8	-4	7	.
COc1ccc(N2CCN(C(=O)CCCn3c(=S)[nH]c4cc5c(cc4c3=O)OCO5)CC2)cc1	-1	24	2	4	1	1	.
O=C(Nc1ccc2nc(-c3ccco3)c(-c3ccco3)nc2c1)NC1CC1	-21	55*	.	-7	-36	39	60*
O=C(O)c1ccc(C[n+]2c(-c3ccccc3)csc2Nc2ccccc2)cc1	0	42*	-1	-4	2	0	17	ATG4B conf=84*
Clc1ccc(/C=N/Nc2nnc(-c3ncc[nH]3)c3ccccc23)cc1	-39	79*	0	5	5	-5	82*
Cc1ccc2c(Cl)c(C(=O)NCCCN3CCOCC3)sc2c1	-3	.	.	1	1	3	.
O=C(O)c1cc(Cl)c(Cl)cc1C(=O)N(Cc1ccccc1)Cc1ccccc1	0	43*	3	8	1	2	52*
O=C(O)c1ccc(-c2ccc(/C=C3\NC(=O)N(Cc4ccc(Cl)cc4)C3=O)o2)cc1Cl	-31	49*	.	39	-33	35	37	ATG4B conf=60*
CCN(CC)C(=S)Nc1ccc([N+](=O)[O-])cc1	-1	58*	1	-3	-6	-2	5
CC(C#N)Sc1nc2ccccc2c(=O)n1-c1ccccc1 (stereo not given)	1	47*	-8	2	5	-4	56*
COc1cccc(-c2ncn(CCc3ccccc3OC)c2C(C)C)c1	2	.	.	.	0	-7	.
CCSC1=N/C(=C\c2cccc(F)c2)C(=O)S1	3	-6	2	-7	2	-5	.
O=C(O)CSc1cc(C(=O)c2ccccc2O)cn2c(=O)c3c(-c4ccccc4)csc3nc12	-34	22	9	34	4	10	.
CN(c1ccccc1)S(=O)(=O)c1cc(C(=O)NCc2ccco2)ccc1Cl	0	.	.	3	2	2	.
